The values below come from ChEMBL document CHEMBL1125291, “New 8-(trifluoromethyl)-substituted quinolones. The benefits of the 8-fluoro group with reduced phototoxic risk” (1992).

The species named for assay [1] is Mus musculus. Nature of the assay: Days of the first positive reaction in […] mice. The format is functional. Summed up:
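Phototoxic skin reaction test in depilated female CD-1 mice. A single oral dose (gavage) or subcutaneous dose was given, followed 1 h later by 3 h of UVA exposure (320–400 nm). The regimen was repeated for up to 4 consecutive days, with initial doses of 30, 100 and 300 mg/kg. PTD50 was derived by the probit method. The first day of positive reaction and the no-effect dose were taken from the raw data.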

Assay [2] is filed under the species Mus musculus. Nature of the assay: Number of mice which show positive phototoxic reaction in 5 mice. Format: functional.
For assay [3], the system named is Escherichia coli. Nature of the assay: In vivo efficacy in mouse protection test in Escherichia coli Vogel administered by subcutaneous injection. The following applies: Escherichia coli, sc; read-out: PD50. The format is functional. The gist of the method: (§1)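 Acute lethal systemic infections in female Charles River CD-1 mice. A single dose was given at challenge, orally by gavage or by subcutaneous injection. PD50 (median protective dose, mg/kg) was determined.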

Assay [4] has as its system Escherichia coli. The assay is described as follows: In vivo efficacy in mouse protection test in Escherichia coli Vogel dose administered orally by gavage. The format is functional. The settings on record: Escherichia coli, po; read-out: PD50. The gist of the method: as §1
Assay [5] has as its system Escherichia coli. Nature of the assay: Minimum inhibitory concentration (MIC) against gram negative bacteria Escherichia coli H-560. The format is functional. The following applies: Escherichia coli; read-out: MIC. The gist of the method: (§2)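 MICs were determined by standard broth microtitration against 11 Gram-positive and Gram-negative organisms, in µg/mL. Values come from duplicate or triplicate experiments and are accurate to ±50%.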

For assay [6], the system named is Escherichia coli. Nature of the assay: Minimum inhibitory concentration (MIC) against gram negative bacteria Escherichia coli Vogel. Format: functional. The settings on record: Escherichia coli; read-out: MIC. The gist of the method: as §2
For another assay, the system named is Enterobacter cloacae. Nature of the assay: Minimum inhibitory concentration (MIC) against gram negative bacteria Enterobacter cloacae MA-2646. Format: functional.
The next assay relates to Klebsiella pneumoniae. Nature of the assay: Minimum inhibitory concentration (MIC) against gram negative bacteria Klebsiella pneumoniae MGH-2. The following applies: Klebsiella pneumoniae; read-out: MIC. Format: functional. The gist of the method: as §2
For assay [7], the species on record is Mus musculus. Nature of the assay: Dose required to induce phototoxic reaction in 50% of mice by probit method at different dosage forms. Format: functional.
The species entered for assay [8] is Mus musculus. Nature of the assay: Dose which has no effect to induce phototoxic reaction in 50% of mice by probit method. Format: functional.
Assay [9] has as its system Mus musculus. The assay is described as follows: Maximum tolerance dose was measured for phototoxic skin reaction by po administration. The format is functional.
The nature of assay [10]: Minimum inhibitory concentration (MIC) against gram negative bacteria Prot. rettgeri M-1771. The settings on record: Providencia rettgeri; read-out: MIC. The format is functional, Providencia rettgeri. Summed up: as §2
The next assay deals with Pseudomonas aeruginosa. The assay is described as follows: Minimum inhibitory concentration (MIC) against gram negative bacteria Pseudomonas aeruginosa UI-18. The settings on record: Pseudomonas aeruginosa; read-out: MIC. Format: functional. Summed up:
as §2

Assay [11] concerns Streptococcus pyogenes. The assay is described as follows: In vivo efficacy (s.c.) against Streptococcus pyogenes C-203 in mouse protection test. The format is functional. The following applies: Streptococcus pyogenes, sc; read-out: PD50. The gist of the method:
as §1

For assay [12], the system named is Streptococcus pyogenes. The assay is described as follows: In vivo efficacy (orally) against Streptococcus pyogenes C-203 in mouse protection test. Format: functional. The following applies: Streptococcus pyogenes, po; read-out: PD50. Summed up: as §1
The subject of assay [13] is Staphylococcus aureus. The assay is described as follows: Minimum inhibitory concentration (MIC) against gram positive bacteria Staphylococcus aureus H-228. The format is functional. The settings on record: Staphylococcus aureus; read-out: MIC. The gist of the method: as §2
Assay [14] has as its system Staphylococcus aureus. Nature of the assay: Minimum inhibitory concentration (MIC) against gram positive bacteria Staphylococcus aureus UC-76. The settings on record: Staphylococcus aureus; read-out: MIC. The format is functional. The gist of the method:
as §2

In the next assay the test system is Enterococcus faecalis. Nature of the assay: Minimum inhibitory concentration (MIC) against gram positive bacteria Streptococcus faecalis MGH-2. The settings on record: Enterococcus faecalis; read-out: MIC. The format is functional. The gist of the method:
as §2

Assay [15] concerns Streptococcus pneumoniae. Nature of the assay: Minimum inhibitory concentration (MIC) against gram positive bacteria Streptococcus pneumoniae SV-1. Format: functional. The following applies: Streptococcus pneumoniae; read-out: MIC. The gist of the method: as §2
Assay [16] concerns Streptococcus pyogenes. The assay is described as follows: Minimum inhibitory concentration (MIC) against gram positive bacteria Streptococcus pyogenes C-203. The following applies: Streptococcus pyogenes; read-out: MIC. Format: functional. Summed up: as §2
The test system of assay [17] is Streptococcus pneumoniae. The assay is described as follows: In vivo efficacy (s.c.) against Streptococcus pneumoniae SV-1 in mouse protection test. Format: functional. The following applies: Streptococcus pneumoniae, sc; read-out: PD50. Summed up:
as §1

For assay [18], the system named is Streptococcus pneumoniae. Nature of the assay: In vivo efficacy (orally) against Streptococcus pneumoniae SV-1 in mouse protection test. Format: functional. The settings on record: Streptococcus pneumoniae, po; read-out: PD50. The gist of the method:
as §1

Converted amounts (≈) assume the structure as drawn. Some results are limits rather than exact numbers.

For the molecule `C[C@@H]1CN(c2cc3c(cc2F)c(=O)c(C(=O)O)cn3C2CC2)CCN1`, the “Day of first positve reaction” value in the assay filed under Mus musculus [1] was found to be 0. The “No. of pos rxns” value in the assay listed under Mus musculus [2] was 1. Besides, the ED50 in the assay with Escherichia coli [3] came to 0.4 mg/kg; in the assay with Escherichia coli [4], 1.2 mg/kg; with Streptococcus pyogenes [11] it was 12 mg/kg; in the assay on Streptococcus pyogenes [12] it was 39 mg/kg. The MIC with Escherichia coli [5] worked out at 0.025 µg/mL (≈ 0.0724 µM); in the assay with Escherichia coli [6], 0.025 µg/mL (≈ 0.0724 µM); against Enterobacter cloacae, 0.025 µg/mL (≈ 0.0724 µM); in the assay on Klebsiella pneumoniae, 0.05 µg/mL (≈ 0.145 µM); in assay [10], 0.1 µg/mL (≈ 0.29 µM); with Pseudomonas aeruginosa, 0.4 µg/mL (≈ 1.16 µM). Moreover, the MIC in the assay on Staphylococcus aureus [13] turned out to be 0.4 µg/mL (≈ 1.16 µM); in the assay with Staphylococcus aureus [14] it was 0.1 µg/mL (≈ 0.29 µM); in the assay on Enterococcus faecalis it was 0.4 µg/mL (≈ 1.16 µM); in the assay on Streptococcus pneumoniae [15] it was 0.2 µg/mL (≈ 0.579 µM); in the assay on Streptococcus pyogenes [16] it was 0.2 µg/mL (≈ 0.579 µM). Also, the PTD50 in the assay filed under Mus musculus [7] was >100 mg/kg. Further, in the assay filed under Mus musculus [8], the No effect dose amounted to 100 mg/kg. In the assay with Mus musculus [9], this molecule returned an MTD of 100 mg/kg.
`NC1CCN(c2c(F)cc3c(=O)c(C(=O)O)cn(C4CC4)c3c2F)CC1`: the “Day of first positve reaction” value in the assay listed under Mus musculus [1] is given as 2. Also, the “No. of pos rxns” value in the assay filed under Mus musculus [2] is given as 5. Besides, the ED50 with Escherichia coli [3] turned out to be 1.2 mg/kg; with Escherichia coli [4], 3.7 mg/kg; in the assay on Streptococcus pneumoniae [17] it was 3.6 mg/kg; in the assay on Streptococcus pneumoniae [18], 15 mg/kg. Further, the MIC in the assay on Escherichia coli [5] amounted to 0.05 µg/mL (≈ 0.138 µM); with Escherichia coli [6], 0.1 µg/mL (≈ 0.275 µM); against Enterobacter cloacae it was 0.1 µg/mL (≈ 0.275 µM); with Klebsiella pneumoniae, 0.1 µg/mL (≈ 0.275 µM); in [10], 0.2 µg/mL (≈ 0.55 µM); with Pseudomonas aeruginosa, 0.8 µg/mL (≈ 2.2 µM). Further, the MIC was determined as 0.1 µg/mL (≈ 0.275 µM) in the assay on Staphylococcus aureus [13]; 0.025 µg/mL (≈ 0.0688 µM) with Staphylococcus aureus [14]; 0.2 µg/mL (≈ 0.55 µM) in the assay with Enterococcus faecalis; 0.4 µg/mL (≈ 1.1 µM) in the assay with Streptococcus pneumoniae [15]; 0.4 µg/mL (≈ 1.1 µM) in the assay with Streptococcus pyogenes [16]. In the assay listed under Mus musculus [7], the PTD50 was 55 mg/kg. The same molecule had a No effect dose in the assay filed under Mus musculus [8] of 30 mg/kg. In addition, the MTD with Mus musculus [9] came to 100 mg/kg.
With `CC1(CN)CCN(c2cc3c(cc2F)c(=O)c(C(=O)O)cn3C2CC2)C1` (stereo not drawn), in the assay listed under Mus musculus [1], the “Day of first positve reaction” value stood at 0. Besides, the “No. of pos rxns” value in the assay filed under Mus musculus [2] is listed as 0. The ED50 came to 1.7 mg/kg in the assay with Escherichia coli [3], 26 mg/kg in the assay on Escherichia coli [4], 0.45 mg/kg in the assay with Streptococcus pneumoniae [17] and 12 mg/kg in the assay with Streptococcus pneumoniae [18]. The MIC with Escherichia coli [5] turned out to be 0.025 µg/mL (≈ 0.0696 µM); in the assay with Escherichia coli [6], 0.025 µg/mL (≈ 0.0696 µM); against Enterobacter cloacae, 0.05 µg/mL (≈ 0.139 µM); with Klebsiella pneumoniae it was 0.2 µg/mL (≈ 0.556 µM); in assay [10] it was 0.4 µg/mL (≈ 1.11 µM); in the assay on Pseudomonas aeruginosa, 1.6 µg/mL (≈ 4.45 µM). For the same molecule, the minimum inhibitory concentration (MIC) in the assay on Staphylococcus aureus [13] came to 0.1 µg/mL (≈ 0.278 µM); in the assay on Staphylococcus aureus [14], 0.013 µg/mL (≈ 0.0362 µM); in the assay with Enterococcus faecalis, 0.05 µg/mL (≈ 0.139 µM); with Streptococcus pneumoniae [15] it was 0.003 µg/mL (≈ 0.00835 µM); in the assay on Streptococcus pyogenes [16], 0.003 µg/mL (≈ 0.00835 µM). In addition, in the assay filed under Mus musculus [7], the PTD50 is >100 mg/kg. The molecule also registered a No effect dose in the assay listed under Mus musculus [8] of 100 mg/kg. The same molecule registered a maximum tolerated dose (MTD) in the assay with Mus musculus [9] of 100 mg/kg.
As for `C[C@@H]1CN(c2c(F)cc3c(=O)c(C(=O)O)cn(C4CC4)c3c2C(F)(F)F)CCN1`, the “Day of first positve reaction” value in the assay listed under Mus musculus [1] was 0. Moreover, the “No. of pos rxns” value in the assay filed under Mus musculus [2] was 0. In addition, the ED50 turned out to be 1.4 mg/kg in the assay with Escherichia coli [3], 1.6 mg/kg in the assay with Escherichia coli [4], 21 mg/kg in the assay with Streptococcus pyogenes [11] and 23 mg/kg in the assay on Streptococcus pyogenes [12]. The minimum inhibitory concentration (MIC) was 0.05 µg/mL (≈ 0.121 µM) in the assay with Escherichia coli [5]; 0.1 µg/mL (≈ 0.242 µM) with Escherichia coli [6]; 0.2 µg/mL (≈ 0.484 µM) against Enterobacter cloacae; 0.4 µg/mL (≈ 0.968 µM) in the assay on Klebsiella pneumoniae; 0.8 µg/mL (≈ 1.94 µM) in assay [10]; 3.1 µg/mL (≈ 7.5 µM) with Pseudomonas aeruginosa. Moreover, the MIC with Staphylococcus aureus [13] stood at 0.4 µg/mL (≈ 0.968 µM); with Staphylococcus aureus [14] it was 0.2 µg/mL (≈ 0.484 µM); in the assay on Enterococcus faecalis, 0.8 µg/mL (≈ 1.94 µM); with Streptococcus pneumoniae [15], 0.8 µg/mL (≈ 1.94 µM); in the assay with Streptococcus pyogenes [16], 0.8 µg/mL (≈ 1.94 µM). Moreover, the PTD50 in the assay filed under Mus musculus [7] was >100 mg/kg. Besides, the No effect dose in the assay filed under Mus musculus [8] came to 100 mg/kg. Further, the MTD in the assay on Mus musculus [9] turned out to be 100 mg/kg.
As to `NC1CCN(c2c(F)cc3c(=O)c(C(=O)O)cn(C4CC4)c3c2C(F)(F)F)CC1`, the “Day of first positve reaction” value in the assay listed under Mus musculus [1] was determined as 0. In the assay filed under Mus musculus [2], the “No. of pos rxns” value was 0. The figures for the ED50 with Escherichia coli [3] and in the assay on Escherichia coli [4] were 4.5 mg/kg and 12.5 mg/kg, respectively. In addition, the minimum inhibitory concentration (MIC) with Escherichia coli [5] was determined as 0.2 µg/mL (≈ 0.484 µM); in the assay on Escherichia coli [6], 0.2 µg/mL (≈ 0.484 µM); in the assay with Enterobacter cloacae, 0.2 µg/mL (≈ 0.484 µM); with Klebsiella pneumoniae, 0.4 µg/mL (≈ 0.968 µM); in assay [10], 0.8 µg/mL (≈ 1.94 µM); in the assay with Pseudomonas aeruginosa, 3.1 µg/mL (≈ 7.5 µM). In addition, the MIC in the assay with Staphylococcus aureus [13] is 0.1 µg/mL (≈ 0.242 µM); with Staphylococcus aureus [14], 0.05 µg/mL (≈ 0.121 µM); in the assay with Enterococcus faecalis it was 0.2 µg/mL (≈ 0.484 µM); with Streptococcus pneumoniae [15] it was 0.2 µg/mL (≈ 0.484 µM); with Streptococcus pyogenes [16], 0.1 µg/mL (≈ 0.242 µM). Besides, the PTD50 in the assay listed under Mus musculus [7] is >100 mg/kg. In the assay listed under Mus musculus [8], this molecule displayed a No effect dose of 100 mg/kg. The same molecule returned an MTD in the assay on Mus musculus [9] of 100 mg/kg.

As usually defined, the MIC is the lowest concentration found to suppress growth. The MTD is the largest dose that counted as tolerated. A higher MTD goes with better tolerability.
